Bioassay records from PubChem.
Only a selection was taken, and hits are over-represented in it overall.
YB-1 expression – YB-1 expression inhibition | U2OS, qRT-PCR YB-1 vs CDIP delta delta Cp, 16 h; hits give high values; zero = DMSO, each unit about twofold | hit rate 0.37% among 30,000 | AID 434959 | delta delta Cp (YB-1 minus CDIP) (concentration not given with the values);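 active = delta delta Cp rounded down to an integer at or above 3, about 3 SD of DMSO wells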;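 also: higher means less YB-1 transcript or more CDIP transcript relative to DMSO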
T cruzi intra – inhibitors of intracellular Trypanosoma cruzi; intracellular Trypanosoma cruzi in host cells, plate reader; activity score (inhibition), % at 5.01 µM; hit rate 4.9% among 22,000; in the data active = activity score above about 55%; inconclusive = no clear call, values can overlap the other calls;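 also: parasites and compound incubated about four days before reading; 0% = median of neutral control wells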
INS-1E rescue – preserves ATP levels in cytokine-treated INS-1E cells; INS-1E cytokine-induced death, ATP luminescence, 48 h; normalised: neutral wells 0, positive control 100; protection from cytokine-induced ATP loss, % at 10 µM; hit rate 0.1% among 20,000;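 active = mean replicate protection from cytokine-induced ATP loss at least 50% and at least 75% of replicates each reaching 50%; inconclusive = meets only one of the two criteria, mean or replicate share; inactive = fails both the mean and replicate share criteria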
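Test system: INS-1E rat cells | Quantity: 8000 cells per well | Medium: Phenol-red-free RPMI with 5% fetal bovine serum | Reagent: Cytokine cocktail of IFN-γ, TNF-α and IL-1β | Doses: One compound concentration, pin transfer | Timing: 48 h co-treatment, 10 min post-lysis read | Technique: Luminescent ATP assay (CellTiter-Glo)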
Numbers without * were called inactive; ? = inconclusive; . = not tested or not shown.

SMILES	YB-1 expression	T cruzi intra	INS-1E rescue
C[C@H](CO)N1C[C@H](C)[C@H](CN(C)S(=O)(=O)c2ccc(F)cc2)Oc2ccc(NC(=O)Nc3ccc(F)cc3)cc2CC1=O	0.76	23	-7
CNC[C@@H]1Oc2ncc(-c3cccc(C(F)(F)F)c3)cc2C(=O)N([C@H](C)CO)C[C@@H]1C	0.48	54	.
C[C@H]1CN([C@@H](C)CO)C(=O)Cc2cc(NS(=O)(=O)c3ccc(Cl)cc3)ccc2O[C@H]1CN(C)Cc1ccc(Oc2ccccc2)cc1	-0.021	7	-10
C[C@@H]1CN([C@H](C)CO)C(=O)c2cccc(NC(=O)CCCCCC(=O)Nc3ccccc3N)c2O[C@H]1CN(C)Cc1ccc(-c2ccccc2)cc1	-0.35	71*	-7
COC(=O)c1cc(NC(=O)c2ccco2)cc(C(=O)OC)c1	-0.3	.	.
CC1(C)CC(=O)c2c([nH]c(-c3ccccc3)c2-c2ccccc2)C1	0.7	.	.
CCC(C)C(O)(CC(=O)OCc1ccc(O[C@@H]2O[C@H](CO)[C@@H](O)[C@H](O)[C@H]2O)cc1)C(=O)OCc1ccc(O[C@@H]2O[C@H](CO)[C@@H](O)[C@H](O)[C@H]2O)cc1 (stereo partly drawn)	-0.51	.	.
Cc1ccc(S(=O)(=O)N(C)C[C@H]2OCCCC[C@@H](C)Oc3ccc(NS(=O)(=O)c4ccc(Cl)cc4)cc3C(=O)N([C@H](C)CO)C[C@@H]2C)cc1	0.038	64*	-10
COc1ccc(CSc2nnc(CSc3cccs3)n2C)cc1	-0.54	.	.
Cc1cc(NC(=O)C2C(=O)c3ccccc3S(=O)(=O)N2C)no1 (stereo not drawn)	0.3	.	.
O=S(=O)(N[C@H]1CCN(Cc2ccc(OCCO)cc2)C1)c1cc(Cl)ccc1Cl	0.053	.	.
CC1CCC/C=C2\C(=O)C=CC3OC(/C=C/C=C/C=C/C(=O)O)=C(C(=O)O1)C23 (stereo not drawn)	0.012	.	.
C=C1C(=O)O[C@@H]2/C=C(\C)[C@@H](OC(=O)C(O)C(C)C)C/C=C(/C)C[C@@H](OC(=O)/C(=C/CO)CO)[C@@H]12 (stereo partly drawn)	-0.13	.	.
C[C@@H]1CN([C@H](C)CO)C(=O)c2cccc(NC(=O)Nc3ccc4c(c3)OCO4)c2O[C@@H]1CN(C)Cc1ccc(C(=O)Nc2ccccc2N)cc1	-0.23	68*	11
CC1(C)CC[C@]2(C(=O)O[C@@H]3O[C@H](CO)[C@@H](O)[C@H](O)[C@H]3O)CC[C@]3(C)C(=CCC4[C@@]5(C)C[C@@H](O)[C@H](O)[C@](C)(CO)C5CC[C@]43C)C2[C@@H]1O (stereo partly drawn)	0.022	.	.
COc1ccc([Si](C)(C)[C@H]2[C@H](CCn3cc(CCO)nn3)O[C@@]3(C(=O)N(Cc4ccc(N5CCOC5=O)cc4)c4ccccc43)[C@@H]2C)cc1	0.13	.	.
Cc1cc(C(=O)Nc2cccc3c2O[C@H](CN(C)Cc2ccc(C(=O)Nc4ccccc4N)cc2)[C@H](C)CN([C@@H](C)CO)C3=O)n(C)n1	-0.7	28	60*
C[C@@H]1CN([C@H](C)CO)C(=O)c2cc(NS(=O)(=O)c3ccc(Cl)cc3)ccc2O[C@@H]1CN(C)Cc1ccc(Cl)c(Cl)c1	0.41	85*	-23
C[C@@H]1CN([C@H](C)CO)C(=O)CCCn2nncc2CO[C@@H]1CN(C)S(=O)(=O)c1ccc(Oc2ccccc2)cc1	-0.011	26	-2
C[C@@H]1CN([C@H](C)CO)C(=O)Cc2cc(N(C)C)ccc2O[C@@H]1CN(C)Cc1ccc(Oc2ccccc2)cc1	-0.17	40	-51
Cc1noc(C)c1S(=O)(=O)Nc1ccc2c(c1)CC(=O)N([C@@H](C)CO)C[C@@H](C)[C@@H](CN(C)Cc1ccc(Oc3ccccc3)cc1)O2	-0.12	60*	-15
O=C(c1ccc(Br)cc1)c1cc2c(cc1Br)OCCCO2	-0.48	.	.
C[C@@H]1CN([C@H](C)CO)C(=O)c2cccc(NC(=O)Nc3cccc4ccccc34)c2O[C@H]1CN(C)C(=O)Nc1ccccc1	0.43	12	1
C[C@@H]1CN([C@H](C)CO)C(=O)c2cc(NS(=O)(=O)c3ccc(F)cc3)ccc2O[C@@H]1CN(C)Cc1ccc(C(=O)Nc2ccccc2N)cc1	-0.37	16	8
C[C@H]1CN([C@@H](C)CO)C(=O)Cc2cc(NC(=O)C3CCCCC3)ccc2O[C@H]1CN(C)S(=O)(=O)c1ccccc1	0.29	-10	-3
SMILES	YB-1 expression	T cruzi intra	INS-1E rescue
COc1ccc(Br)cc1/C=N/NC(=O)CCCCCCC(=O)Nc1ccccc1O	-0.086	3	11
COC(=O)C1=C(C)N=c2s/c(=C/c3ccc(OC)cc3)c(=O)n2C1c1cccs1 (stereo not drawn)	-0.23	.	.
Cc1noc(C)c1S(=O)(=O)Nc1ccc2c(c1)CC(=O)N([C@H](C)CO)C[C@@H](C)[C@@H](CN(C)Cc1ccc(Cl)c(Cl)c1)O2	0.19	61*	-28
Cc1ccc(S(=O)(=O)Nc2cccc3c2O[C@@H](CN(C)Cc2ccc(C(=O)Nc4ccccc4N)cc2)[C@H](C)CN([C@@H](C)CO)C3=O)cc1	0.073	55*	-6
C=CCNC(=O)[C@H]1[C@@H]2C(=O)O[C@@H](c3ccccc3)[C@@H](c3ccccc3)N2[C@@H](c2ccc(O)cc2)[C@]12C(=O)N(C(=O)OCCOC)c1ccccc12	0.1	.	.
C[C@H]1CN([C@@H](C)CO)C(=O)Cc2cc(NC(=O)Nc3ccc(F)cc3)ccc2O[C@H]1CN(C)Cc1ccc2c(c1)OCO2	-0.065	3	-2
C[C@H](CO)N1C[C@H](C)[C@@H](CN(C)Cc2ccc3c(c2)OCO3)Oc2c(NC(=O)c3ccncc3)cccc2C1=O	-0.013	76*	15
C[C@H](CO)N1C[C@H](C)[C@H](CN(C)Cc2ccc3c(c2)OCO3)Oc2ncc(-c3cc4ccccc4o3)cc2C1=O	0.23	78*	.
C[C@H]1CN([C@@H](C)CO)C(=O)Cc2cc(NS(=O)(=O)c3ccc(Cl)cc3)ccc2O[C@H]1CN(C)Cc1ccc(C(=O)Nc2ccccc2N)cc1	0.061	66*	21
C[C@@H]1CN([C@@H](C)CO)C(=O)Cc2cc(NS(=O)(=O)c3ccc(F)cc3)ccc2O[C@@H]1CN(C)Cc1ccc(-c2ccccc2)cc1	0.21	63*	-22
C[C@H]1CN([C@@H](C)CO)C(=O)Cc2cc(NS(=O)(=O)c3ccc(Cl)cc3)ccc2O[C@@H]1CN(C)Cc1ccc(Cl)c(Cl)c1	-0.15	35	4
O=C(CCCCC(=O)N/N=C/c1ccc([N+](=O)[O-])s1)NO	0.092	52	1
C[C@@H]1CN([C@@H](C)CO)C(=O)c2cccc(NC(=O)NC3CCCCC3)c2O[C@@H]1CN(C)Cc1ccc(Oc2ccccc2)cc1	0.086	64*	-53
C[C@H](CO)N1C[C@H](C)[C@H](CN(C)Cc2ccc(Oc3ccccc3)cc2)Oc2ccc(NC(=O)CCC(F)(F)F)cc2CC1=O	0.15	22	-16
C=C(C)[C@@H]1CC=C(/C=N/NC(=O)c2ccccn2)CC1	-0.14	-11	-22
C[C@H]1CN([C@@H](C)CO)C(=O)Cc2cc(NC(=O)C3CC3)ccc2O[C@@H]1CN(C)Cc1ccc(C(=O)Nc2ccccc2N)cc1	0.19	51	-11
O=C(NO)c1ccc(C(=O)N/N=C/c2ccccc2OCCO)cc1	-0.079	-7	8
C[C@H](CO)N1C[C@H](C)[C@@H](CN(C)C(=O)Nc2cccc3ccccc23)Oc2c(NC(=O)Nc3ccc(C(F)(F)F)cc3)cccc2C1=O	0.56	61*	-8
C[C@H]1CN([C@@H](C)CO)C(=O)c2cc(NC(=O)Nc3ccc(C(F)(F)F)cc3)ccc2O[C@H]1CN(C)Cc1ccc2c(c1)OCO2	0.45	34*	.
